Columns and labels:
[1] = target: T1, Plasminogen activator inhibitor 1 (Homo sapiens, UniProt P05121); test: Percentage inhibitory activity against Plasminogen activator inhibitor-1 at 10 uM
Method in brief: (§1)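 Recombinant human PAI-1 with compound, then tPA added; restored tPA cleavage of a chromogenic substrate read spectrophotometrically and reported as % inhibition at single concentration. Buffer pH 6.6: Na2HPO4 50 mM, NaCl 200 mM, EDTA 1 mM, no serum protein.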

[2] = target: T1, Plasminogen activator inhibitor 1; test: Percentage inhibitory activity against Plasminogen activator inhibitor-1 at 25 uM; method in brief: as §1
[3] = target: T1, Plasminogen activator inhibitor 1; test: Percentage inhibitory activity against Plasminogen activator inhibitor-1 at 100 uM; method in brief: as §1
[4] = target: T1, Plasminogen activator inhibitor 1; test: Inhibitory concentration against Plasminogen activator inhibitor-1 by antibody assay

T1 sequence (P05121 whole entry): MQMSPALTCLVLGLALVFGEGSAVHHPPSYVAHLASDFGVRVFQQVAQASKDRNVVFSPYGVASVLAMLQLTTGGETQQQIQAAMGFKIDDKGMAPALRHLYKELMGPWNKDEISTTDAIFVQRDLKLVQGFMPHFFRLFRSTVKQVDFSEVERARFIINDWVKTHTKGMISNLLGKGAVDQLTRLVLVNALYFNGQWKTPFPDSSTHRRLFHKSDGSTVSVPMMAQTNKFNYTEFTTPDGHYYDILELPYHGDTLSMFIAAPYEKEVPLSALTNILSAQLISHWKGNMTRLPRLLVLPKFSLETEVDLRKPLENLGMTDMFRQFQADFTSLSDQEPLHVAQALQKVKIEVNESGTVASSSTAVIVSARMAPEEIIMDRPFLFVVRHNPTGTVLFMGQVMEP

Q: What does the source list for `O=C(Nc1ccc2c(c1)c(-c1ccccc1)c(C(=O)O)n2Cc1ccccc1)c1ccc(F)cc1F`?
A: Inhibition [1]: 24%; Inhibition [2]: 43%

Q: For `Cn1c(C(=O)O)c(-c2ccccc2)c2cc(NS(=O)(=O)c3ccc(C(C)(C)C)cc3)ccc21`, which Inhibition [1] is on record?
A: Its Inhibition is 5%.

Q: What about the Inhibition [2] of the same molecule?
A: The Inhibition was 46%.

Q: `O=C(O)c1cc2cc(NS(=O)(=O)c3ccc(Cl)c(Cl)c3)ccc2n1Cc1ccccc1` was tested. Which Inhibition [3] did it give?
A: Its Inhibition is 62%.

Q: With `O=C(O)c1c(-c2ccccc2)c2cc(NS(=O)(=O)c3ccc(-c4ccccc4)cc3)ccc2n1Cc1ccccc1` as the molecule, how does the Inhibition [1] read?
A: The Inhibition was 44%.

Q: And the Inhibition [2]?
A: The Inhibition was 61%.

Q: For `O=C(O)c1c(-c2ccccc2)c2cc(Nc3ccc(-c4ccccc4)cc3)ccc2n1Cc1ccccc1`, which Inhibition [1] is on record?
A: Its Inhibition is 36%.

Q: What about the Inhibition [2] of the same molecule?
A: Its Inhibition is 71%.

Q: `O=C(Nc1ccc(Cl)c(Cl)c1)c1ccc(CNc2cc([N+](=O)[O-])ccc2C(=O)O)cc1` was tested. Which Inhibition [1] did it give?
A: The Inhibition was 3%.

Q: What about the Inhibition [2] of the same molecule?
A: Its Inhibition is 51%.

Q: What about the Inhibition [3] of the same molecule?
A: Its Inhibition is 74%.

Q: What about the IC50 [4] of the same molecule?
A: Its IC50 is 17.8 µM.

Q: How did the Inhibition [1] turn out when `O=C(O)c1c(-c2ccccc2)c2cc(NS(=O)(=O)c3ccccc3)ccc2n1Cc1ccc(-c2ccccc2)cc1` was run?
A: The Inhibition was 79%.

Q: What about the Inhibition [2] of the same molecule?
A: Its Inhibition is 87%.

Q: `CC(C)(C)c1ccc(Nc2ccc3c(c2)c(-c2ccccc2)c(C(=O)O)n3Cc2ccccc2)cc1` was tested. Which Inhibition [1] did it give?
A: Its Inhibition is 45%.

Q: And the Inhibition [2]?
A: Its Inhibition is 73%.

Q: How did the Inhibition [1] turn out when `Cn1c(C(=O)O)c(-c2ccccc2)c2cc(NS(=O)(=O)c3ccc(-c4ccccc4)cc3)ccc21` was run?
A: Its Inhibition is 11%.

Q: And the Inhibition [2]?
A: Its Inhibition is 68%.

Q: Which Inhibition [3] does the source give for `CCCCS(=O)(=O)Nc1ccc2c(c1)cc(C(=O)O)n2Cc1ccccc1` here?
A: The Inhibition was 14%.

Q: What does the source list for `Cn1c(C(=O)O)c(-c2ccccc2)c2cc(NS(=O)(=O)c3cccc4cccnc34)ccc21`?
A: Inhibition [1]: 0%; Inhibition [2]: 1%

Q: What does the source list for `O=C(O)C(=O)c1cn(Cc2ccccc2)c2ccc(-c3ccc(OC(F)(F)F)cc3)cc12`?
A: Inhibition [1]: 0%; Inhibition [2]: 47%; Inhibition [3]: 83%

Q: Which results are given for `Cn1c(C(=O)O)c(-c2ccccc2)c2cc(NS(=O)(=O)c3ccc(OC(F)(F)F)cc3)ccc21`?
A: Inhibition [1]: 0%; Inhibition [2]: 19%

Q: With `O=C(O)c1cc2cc(NS(=O)(=O)c3ccc(-c4ccccc4)cc3)ccc2n1Cc1ccccc1` as the molecule, how does the Inhibition [2] read?
A: Its Inhibition is 49%.

Q: What about the Inhibition [3] of the same molecule?
A: Its Inhibition is 64%.

Q: What about the IC50 [4] of the same molecule?
A: The IC50 was 63.1 µM.

Q: For `O=C(Nc1ccc2c(c1)c(-c1ccccc1)c(C(=O)O)n2Cc1ccccc1)Nc1ccc(F)cc1F`, which Inhibition [1] is on record?
A: The Inhibition was 27%.

Q: And the Inhibition [2]?
A: The Inhibition was 61%.

Q: For `O=C(O)c1c(-c2ccccc2)c2cc(NS(=O)(=O)c3ccc(OC(F)(F)F)cc3)ccc2n1Cc1ccccc1`, which Inhibition [1] is on record?
A: Its Inhibition is 33%.

Q: And the Inhibition [2]?
A: The Inhibition was 81%.

Q: Which Inhibition [3] does the source give for `O=C(O)c1cc2cc(NS(=O)(=O)c3ccccc3)ccc2n1Cc1ccccc1` here?
A: Its Inhibition is 32%.

Q: For `O=C(O)c1c(-c2ccccc2)c2cc(NS(=O)(=O)c3cccc4cccnc34)ccc2n1Cc1ccccc1`, which Inhibition [1] is on record?
A: The Inhibition was 8%.

Q: What about the Inhibition [2] of the same molecule?
A: The Inhibition was 43%.

Q: For `Cc1ccc(C)n1-c1ccc2c(c1)c(-c1ccccc1)c(C(=O)O)n2Cc1ccccc1`, which Inhibition [1] is on record?
A: Its Inhibition is 23%.

Q: And the Inhibition [2]?
A: Its Inhibition is 83%.

Q: Which results are given for `O=C(O)c1c(-c2ccccc2)c2cc(-n3cccc3)ccc2n1Cc1ccccc1`?
A: Inhibition [1]: 12%; Inhibition [2]: 69%

Q: With `CC(C)(C)c1ccc(S(=O)(=O)Nc2ccc3c(c2)c(-c2ccccc2)c(C(=O)O)n3Cc2ccccc2)cc1` as the molecule, how does the Inhibition [1] read?
A: Its Inhibition is 41%.

Q: And the Inhibition [2]?
A: Its Inhibition is 82%.

Q: Which results are given for `Cc1cccc(Nc2ccc3c(c2)c(-c2ccccc2)c(C(=O)O)n3Cc2ccccc2)c1`?
A: Inhibition [1]: 24%; Inhibition [2]: 69%

Q: With `CC(C)(C)c1ccc(Nc2ccc3c(c2)c(-c2ccccc2)c(C(=O)O)n3Cc2ccc(-c3ccccc3)cc2)cc1` as the molecule, how does the Inhibition [1] read?
A: Its Inhibition is 52%.

Q: And the Inhibition [2]?
A: The Inhibition was 80%.
